The subject of one data set is Brain. Nature of the data set: Drug concentration in mouse brain at 10 mg/kg, po after 16 hrs. It counts as ADME, organism-based. Also noted: dose 10 mg/kg, route oral. The following applies: in vivo. An outline of the steps: (§1)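 Wild-type mice given single oral doses of 5, 10, 25 or 50 mg/kg. Plasma and brain sampled at 1, 4 and 8 h after dosing, and also at 16 and 24 h. Drug measured by HPLC/MS. n = 5; SD. Half-lives derived from the concentration–time course.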

The subject of data set [1] is Mus musculus. The data set is described as follows: Decrease in neuronal atrophy in R6/2 mouse assessed as striatal neuronal cell body volume at 200 mg/kg relative to control. It counts as functional. Also noted: scale not given: the % may be the effect or the level left. In a few lines: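 Female R6/2 mice given oral gavage twice daily from 3 weeks of age until death or kill. Perfused at 90 days with 2% paraformaldehyde. Every eighth 50 μm thionin-stained section used; striatal neuronal cell body volume estimated stereologically by the nucleator method. n = 10; mean ± SEM; ANOVA versus placebo-treated R6/2 mice.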

The next data set deals with Plasma. The data set is described as follows: Drug concentration in mouse plasma at 25 mg/kg, po after 24 hrs. Also on record: dose 25 mg/kg, route oral. The following applies: in vivo. It counts as ADME, organism-based. In a few lines: as §1
Data set [2] in a line: Lipophilicity, log P of the compound. The following applies: octanol/water. It counts as physicochemical.
Data set [3] concerns Mus musculus. The data set is described as follows: Reduction of decrease in motor dysfunction in R6/2 mouse assessed as improvement in wire-hang endurance at 100 mg/kg/12 hrs after 12.5 weeks. It counts as functional, organism-based. In a few lines:
(§2)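 Female R6/2 mice dosed by oral gavage at 0, 100 or 200 mg/kg/12 h from 24 days of age. Wire-hang endurance tested at 9.5 and 12.5 weeks: mouse placed on horizontal wire mesh, mesh gently inverted, and time hanging recorded. Three trials per day on three consecutive days, averaged. n = 15; geometric mean ± 95% CI; mixed-model analysis.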

The species entered for data set [4] is Mus musculus. Nature of the data set: Reduction of decrease in motor dysfunction in R6/2 mouse assessed as increase in latency to fall at 8 weeks of age by rotarod test. It counts as functional. Also on record: scale not given: the % may be the effect or the level left. In a few lines:
(§3)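 R6/2 mice dosed orally at 0, 100 or 200 mg/kg/12 h from 24 days of age until death. Rotarod latency to fall tested at 5, 8 and 11 weeks of age. n = 15; geometric mean ± 95% CI; mixed-model analysis.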
Background: In the rotarod test animals must keep their balance on a rotating rod.

Data set [5] deals with Mus musculus. Nature of the data set: Toxicity in R6/2 mouse assessed as survival at 100 mg/kg/12 hrs for 4 weeks. It counts as organism-based. The following applies: in vivo.
In data set [6] the test system is Mus musculus. Nature of the data set: Toxicity in R6/2 mouse assessed as effect on body weight at 50 mg/kg/12 hrs for 4 weeks. It counts as organism-based. The conditions noted are these: in vivo. An outline of the steps: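 Chronic tolerability study in adult R6/2 mice, n = 10 per group, dosed with 50, 100 or 200 mg/kg/12 h for 4 weeks by oral gavage. Body weight recorded weekly at the same time of day.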

Another data set has as its system PC-12. The data set is described as follows: Inhibition of polyQ aggregation in rat PC12 cells. It counts as functional, cell-based.
The species entered for data set [7] is Mus musculus. Nature of the data set: Reduction of decrease in motor dysfunction in R6/2 mouse assessed as increase in latency to fall at 11 weeks of age by rotarod test. It counts as functional. Also on record: scale not given: the % may be the effect or the level left. An outline of the steps:
as §3

The nature of data set [8]: Half life in po dosed mouse brain. It counts as ADME, organism-based. An outline of the steps:
as §1

Data set [9] deals with Mus musculus. The data set is described as follows: Toxicity in R6/2 mouse assessed as effect on body weight at 100 mg/kg/12 hrs for 4 weeks. It counts as organism-based. The following applies: in vivo. An outline of the steps:
(§4)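 Chronic tolerability study in adult female R6/2 mice (back-crossed onto C57BL/6 × CBA F1), n = 10 per group. Oral gavage twice daily at 50, 100 or 200 mg/kg/12 h for 4 weeks, given as a suspension made fresh daily. Body weight was recorded weekly at the same time of day.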

The species named for data set [10] is Mus musculus. Nature of the data set: Reduction of decrease in motor dysfunction in R6/2 mouse assessed as improvement in wire-hang endurance after 9.5 weeks. The following applies: in vivo, 1596 h. It counts as organism-based. In a few lines:
as §2

Data set [11] in a line: Inhibition of opioid receptor. In a few lines: (§5)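 Screened against a panel of 60 receptors, ion channels and transporters expressed in mammalian brain. Receptor-binding profile reported as IC50.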
Data set [12] concerns Mus musculus. Nature of the data set: Decrease in striatal nuclear aggregate volume in R6/2 mouse at 200 mg/kg by nucleator method. It counts as functional. Also noted: scale not given: the % may be the effect or the level left. An outline of the steps:
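R6/2 mice dosed orally twice daily from 3 weeks of age, perfusion-fixed at 90 days. Floating forebrain sections at the anterior commissure crossing were stained with EM48 (1:2,000) for 2 days, then biotinylated secondary antibody and ABC development. Intranuclear aggregate volume in the striatum measured by the nucleator method. Compared with vehicle-treated R6/2 mice.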

A further data set has as its target T1, Adenosine receptor A3 (Homo sapiens, UniProt P0DMS8).
T1 sequence (P0DMS8 whole entry): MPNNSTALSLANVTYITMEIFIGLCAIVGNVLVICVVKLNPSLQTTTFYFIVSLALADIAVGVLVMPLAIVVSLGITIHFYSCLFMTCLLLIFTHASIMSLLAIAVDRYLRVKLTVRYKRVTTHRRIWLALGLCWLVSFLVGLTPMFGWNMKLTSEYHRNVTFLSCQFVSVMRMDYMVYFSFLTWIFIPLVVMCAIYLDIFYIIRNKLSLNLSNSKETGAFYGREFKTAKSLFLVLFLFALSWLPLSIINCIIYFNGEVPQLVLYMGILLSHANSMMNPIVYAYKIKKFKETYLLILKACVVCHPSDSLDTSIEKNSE
Nature of the data set: Inhibition of adenosine A3 receptor. In a few lines: as §5

Data set [13] addresses Sodium-dependent dopamine transporter (Homo sapiens, UniProt Q01959). Nature of the data set: Inhibition of DAT. An outline of the steps: as §5
Data set [14] is described as follows: Plasma half life in po dosed mouse. It counts as ADME, organism-based. In a few lines: as §1
Data set [15] can be described thus: Drug level in mouse cerebral cortex at 50 mg/kg, po administered for 5 days after 5 hrs. It counts as ADME, organism-based. Also on record: dose 50 mg/kg, route oral. The conditions noted are these: read-out: Drug uptake. In a few lines: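 Wild-type mice (n = 5) given 50 mg/kg by oral gavage as a suspension for 5 days. Killed 5 h after the last dose. Cortex (20–30 mg) sonicated in acetonitrile/0.4% acetic acid at −10°C, centrifuged, and the supernatant dried and reconstituted in mobile phase. Analysed by LC electrochemical array against a 0.8 μg/ml standard.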

The test system of data set [16] is Mus musculus. The data set is described as follows: Toxicity in R6/2 mouse assessed as body weight at 200 mg/kg/12 hrs for 4 weeks. It counts as organism-based. The conditions noted are these: in vivo. An outline of the steps:
as §4

In data set [17] the test system is Mus musculus. Nature of the data set: Toxicity in R6/2 mouse assessed as survival at 200 mg/kg/12 hrs for 4 weeks. It counts as organism-based. The conditions noted are these: in vivo.

SMILES strings stand for the structures. The source made the active and inactive calls.

These results are taken from ChEMBL document CHEMBL1156525, “A small-molecule therapeutic lead for Huntington's disease: preclinical pharmacology and efficacy of C2-8 in the R6/2 transgenic mouse” (Proc Natl Acad Sci U S A, 2007).

One may read the logP as a log measure of how a compound divides between an organic and an aqueous phase. What is called IC50 is the concentration needed to halve the response being measured. As a reminder, the half-life is the time needed for the level to fall by half in the phase considered.

Sodium-dependent dopamine transporter, sequence (Q01959 whole entry): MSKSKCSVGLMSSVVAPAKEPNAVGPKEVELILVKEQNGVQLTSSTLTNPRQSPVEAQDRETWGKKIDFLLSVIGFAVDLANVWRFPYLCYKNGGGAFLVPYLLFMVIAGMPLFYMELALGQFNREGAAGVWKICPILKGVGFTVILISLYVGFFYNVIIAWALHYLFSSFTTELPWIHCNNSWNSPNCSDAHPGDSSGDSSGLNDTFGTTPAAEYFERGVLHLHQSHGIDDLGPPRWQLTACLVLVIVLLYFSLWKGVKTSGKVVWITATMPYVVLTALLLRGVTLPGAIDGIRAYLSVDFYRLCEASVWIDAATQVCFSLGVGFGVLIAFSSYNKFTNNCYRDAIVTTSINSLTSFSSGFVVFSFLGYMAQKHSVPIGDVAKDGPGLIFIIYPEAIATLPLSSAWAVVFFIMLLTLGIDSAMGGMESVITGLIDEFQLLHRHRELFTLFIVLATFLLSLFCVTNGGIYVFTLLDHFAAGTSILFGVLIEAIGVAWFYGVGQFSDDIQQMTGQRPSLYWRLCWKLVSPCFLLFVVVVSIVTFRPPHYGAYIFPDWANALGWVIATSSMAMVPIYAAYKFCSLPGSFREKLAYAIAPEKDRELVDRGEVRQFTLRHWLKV

`O=C(Nc1ccc(Br)cc1)c1cccc(S(=O)(=O)Nc2ccc(Br)cc2)c1`: in the data set with Brain, the Drug uptake is < 15 pmol/g. Also, the Activity was 20% in the data set on Mus musculus [1]; 37% in the data set filed under Mus musculus [4]; “Non-toxic” with Mus musculus [5]; “Non-toxic” with Mus musculus [6]; 43% in the data set filed under Mus musculus [7]; “Non-toxic” with Mus musculus [9]. Moreover, the Activity entry in the data set listed under Mus musculus [10] is reported as “Active”; in the data set on Mus musculus [12] it was 35%; with Mus musculus [16], “Non-toxic”; in the data set with Mus musculus [17], “Non-toxic”. In the data set with Plasma, the Cp was < 3 pmol/g. Moreover, the logP in data set [2] is 5.2. Besides, the outcome with Mus musculus [3] was Active. Besides, the 50% inhibitory concentration (IC50) in the data set with PC-12 amounted to 50 nM; in data set [11], 2790 nM; at Adenosine receptor A3 it was 5760 nM; in [13], 1700 nM. Also, the results for the half-life in [8] and in data set [14] were 1.6 h and 1.5 h, respectively. In data set [15], the concentration at 5 h turned out to be 25 µM.
